Source: the RNAGym collection of RNA variant scans (doi:10.1126/science.aae0568)
Variants at the floor of the assay were thinned out.

B1: tRNA (parent)
chain: GUUCCGUUGGCGUAAUGGUAACGCGUCUCCCUCCUAAGGAGAAGACUGCGGGUUCGAGUCCCGUACGGAACG

Variants of: B1
Experiment: yeast fitness relative to wild type (ratio to wild type); higher = fitter; tRNA-Arg(CCU), competitive growth, 37 C, YPD
Summary of the method: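 The tRNA-Arg(CCU) gene variants were made by chemical synthesis with a 3% per-site mutation rate at 69 sites and inserted at the native genomic locus of Saccharomyces cerevisiae. After pooling, the strains were competed in YPD at 37°C for 24 hours in six parallel replicates. Gene amplicons from the start population and each end population were read by 100-nucleotide paired-end sequencing, and Darwinian fitness relative to wild type was taken from genotype frequency changes. Genotypes needed ≥ 100 starting reads, and estimates < 0.5 were set to 0.5.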

Question: With C29G C34G as the variant, how does the yeast fitness read?
Answer: Its yeast fitness is 0.563.

Question: With C29U C46G G56A C60A C62G C66A as the variant, how does the yeast fitness read?
Answer: The yeast fitness was 0.543.

Question: With C29U A43G U53G G63A as the variant, how does the yeast fitness read?
Answer: Its yeast fitness is at most 0.5.

Question: With U28G U54G A65C G67A as the variant, how does the yeast fitness read?
Answer: Its yeast fitness is at most 0.5.

Question: Which yeast fitness does the source give for C29G G68C here?
Answer: The yeast fitness was 0.595.

Question: For C29U C30U A65G, which yeast fitness is on record?
Answer: Its yeast fitness is 0.704.

Question: For C29U C61U, which yeast fitness is on record?
Answer: The yeast fitness was 0.706.

Question: For C29A C49G C55U, which yeast fitness is on record?
Answer: Its yeast fitness is at most 0.5.

Question: Which yeast fitness does the source give for C29U C49A G67C here?
Answer: The yeast fitness was at most 0.5.

Question: With C29U C61U G63C as the variant, how does the yeast fitness read?
Answer: Its yeast fitness is at most 0.5.

Question: Which yeast fitness does the source give for C29A A37U G38C A40C A43C C46U here?
Answer: Its yeast fitness is 0.599.

Question: With C29A A36U G50C C55G C61G as the variant, how does the yeast fitness read?
Answer: Its yeast fitness is at most 0.5.

Question: With C29U A42U A43U C55G as the variant, how does the yeast fitness read?
Answer: The yeast fitness was 0.545.

Question: Which yeast fitness does the source give for C29A C55U G63C here?
Answer: Its yeast fitness is at most 0.5.

Question: With C29U A65U as the variant, how does the yeast fitness read?
Answer: Its yeast fitness is 0.754.

Question: With C29A G39A C49A C66G as the variant, how does the yeast fitness read?
Answer: Its yeast fitness is at most 0.5.

Question: With C29G G48C C60G as the variant, how does the yeast fitness read?
Answer: Its yeast fitness is 0.515.

Question: Which yeast fitness does the source give for C29A here?
Answer: Its yeast fitness is 0.631.

Question: With C29G as the variant, how does the yeast fitness read?
Answer: Its yeast fitness is 0.686.

Question: For C29U, which yeast fitness is on record?
Answer: The yeast fitness was 0.989.

Question: For C29U A36G U54C, which yeast fitness is on record?
Answer: Its yeast fitness is 0.542.

Question: Which yeast fitness does the source give for C29A A37G here?
Answer: The yeast fitness was 0.545.

Question: Which yeast fitness does the source give for C29G U35C G38C A57G here?
Answer: The yeast fitness was at most 0.5.

Question: Which yeast fitness does the source give for C29A U32C A42U A69U here?
Answer: The yeast fitness was at most 0.5.

Question: For C29G C34U U59C, which yeast fitness is on record?
Answer: Its yeast fitness is 0.631.

Question: With C29A C46A C55A A57G as the variant, how does the yeast fitness read?
Answer: The yeast fitness was at most 0.5.

Question: Which yeast fitness does the source give for C29A C49U here?
Answer: Its yeast fitness is 0.627.

Question: Which yeast fitness does the source give for C29U C33G G52A G58C here?
Answer: Its yeast fitness is 0.596.

Question: For C29U A43U A70C, which yeast fitness is on record?
Answer: Its yeast fitness is 1.01.

Question: Which yeast fitness does the source give for C29U C30U G63A here?
Answer: Its yeast fitness is 0.514.

Question: Which yeast fitness does the source give for C29G U32G G38A C46U A70U here?
Answer: Its yeast fitness is at most 0.5.

Question: Which yeast fitness does the source give for C29A A42U U64C A69C here?
Answer: Its yeast fitness is at most 0.5.

Question: For C29G C30U A36C G39A C46G, which yeast fitness is on record?
Answer: The yeast fitness was 0.52.

Question: Which yeast fitness does the source give for C29A C34U A36U here?
Answer: The yeast fitness was 0.568.

Question: With C29G U53G as the variant, how does the yeast fitness read?
Answer: Its yeast fitness is at most 0.5.

Question: With C29A C30U G48A G50A as the variant, how does the yeast fitness read?
Answer: Its yeast fitness is at most 0.5.

Question: For C29U C34G A43U C62U A65U A69C, which yeast fitness is on record?
Answer: Its yeast fitness is at most 0.5.

Question: For C29G A40C A42C A65C, which yeast fitness is on record?
Answer: Its yeast fitness is 0.565.

Question: For C29U C62A C66U, which yeast fitness is on record?
Answer: Its yeast fitness is at most 0.5.

Question: Which yeast fitness does the source give for C29A U35A G56A here?
Answer: The yeast fitness was 0.741.

Question: For C29U G38C A43U C55U, which yeast fitness is on record?
Answer: Its yeast fitness is 0.516.

Question: For C29G U32A C62A, which yeast fitness is on record?
Answer: The yeast fitness was 0.608.

Question: Which yeast fitness does the source give for C29U C33U A42C here?
Answer: The yeast fitness was 0.774.

Question: With C29G A37C G63A A65G as the variant, how does the yeast fitness read?
Answer: The yeast fitness was at most 0.5.

Question: With C29G G50A A57U A70U as the variant, how does the yeast fitness read?
Answer: Its yeast fitness is at most 0.5.

Question: With C29U C49A U64C as the variant, how does the yeast fitness read?
Answer: The yeast fitness was 0.597.

Question: With C29G C62U G68A as the variant, how does the yeast fitness read?
Answer: Its yeast fitness is 0.542.

Question: For C29G A37C A42U A57G G67A, which yeast fitness is on record?
Answer: Its yeast fitness is at most 0.5.

Question: For C29G U32C A42C, which yeast fitness is on record?
Answer: Its yeast fitness is 0.54.

Question: With C29G C31A U35C G67A as the variant, how does the yeast fitness read?
Answer: Its yeast fitness is at most 0.5.

Question: With C29U G38A as the variant, how does the yeast fitness read?
Answer: Its yeast fitness is 0.733.

Question: For C29U G38C, which yeast fitness is on record?
Answer: The yeast fitness was 0.545.

Question: With C29A C33G A70G as the variant, how does the yeast fitness read?
Answer: Its yeast fitness is at most 0.5.

Question: Which yeast fitness does the source give for C29U C46A here?
Answer: The yeast fitness was 0.932.

Question: With C29U C46U as the variant, how does the yeast fitness read?
Answer: The yeast fitness was 0.929.

Question: For C29A A37U A43C, which yeast fitness is on record?
Answer: The yeast fitness was 0.733.

Question: With C29U A43U C46A C61G G68A as the variant, how does the yeast fitness read?
Answer: Its yeast fitness is 0.567.

Question: Which yeast fitness does the source give for C29G A40C A43G A45C U47C C62U A69C here?
Answer: Its yeast fitness is at most 0.5.

Question: For C29U C34G A65G, which yeast fitness is on record?
Answer: Its yeast fitness is 0.668.

Question: Which yeast fitness does the source give for C29G U35C G56A C62G here?
Answer: The yeast fitness was at most 0.5.

Question: For C29U A45C U53C C55U G56C C61A C66U, which yeast fitness is on record?
Answer: Its yeast fitness is at most 0.5.

Question: For C29A C33U U47A A57U, which yeast fitness is on record?
Answer: Its yeast fitness is at most 0.5.

Question: With C29A G58C G67A as the variant, how does the yeast fitness read?
Answer: Its yeast fitness is 0.589.

Question: For C29U C34A G51A, which yeast fitness is on record?
Answer: The yeast fitness was 0.664.

Question: With C29A C31A A40U C49U as the variant, how does the yeast fitness read?
Answer: Its yeast fitness is at most 0.5.

Question: With C29G A36G A65C as the variant, how does the yeast fitness read?
Answer: The yeast fitness was at most 0.5.

Question: With C29G U35A G58C as the variant, how does the yeast fitness read?
Answer: Its yeast fitness is at most 0.5.

Question: With C29G C46U as the variant, how does the yeast fitness read?
Answer: Its yeast fitness is 0.611.

Question: With C29G C33G as the variant, how does the yeast fitness read?
Answer: The yeast fitness was 0.59.

Question: For C29G C33A, which yeast fitness is on record?
Answer: The yeast fitness was 0.641.

Question: For C29U A40U G56C, which yeast fitness is on record?
Answer: The yeast fitness was 0.552.

Question: For C29U C62G G68A, which yeast fitness is on record?
Answer: The yeast fitness was at most 0.5.

Question: With C29A C30U C33G C46U as the variant, how does the yeast fitness read?
Answer: The yeast fitness was at most 0.5.

Question: Which yeast fitness does the source give for C29G C55U A65C A70U here?
Answer: Its yeast fitness is 0.532.

Question: With C29U A45C C60A as the variant, how does the yeast fitness read?
Answer: The yeast fitness was 0.598.

Question: Which yeast fitness does the source give for C29U C31A A40C G52A C61A here?
Answer: The yeast fitness was at most 0.5.

Question: For C29G A65G, which yeast fitness is on record?
Answer: Its yeast fitness is 0.713.

Question: For C29G A65C, which yeast fitness is on record?
Answer: Its yeast fitness is 0.564.

Question: Which yeast fitness does the source give for C29G C49G G51U A57G here?
Answer: Its yeast fitness is at most 0.5.

Question: For C29G U35C U54C U64C, which yeast fitness is on record?
Answer: The yeast fitness was at most 0.5.

Question: With C29U C33A C34U G51C U64A C66U A69C as the variant, how does the yeast fitness read?
Answer: The yeast fitness was at most 0.5.

Question: For C29U A42U A43U A57C A70G, which yeast fitness is on record?
Answer: The yeast fitness was 0.577.

Question: Which yeast fitness does the source give for C29G A40C A57C here?
Answer: Its yeast fitness is 0.551.

Question: For C29U C49U, which yeast fitness is on record?
Answer: The yeast fitness was 0.836.
